Screens as filed in PubChem BioAssay.
M4 antag: blocks acetylcholine activation of human M4 receptor. P08173. CHO-hM4 cells, ACh EC80, Fluo-8 calcium fluorescence. inhibition, % at 3 µM. actives 0.73% (n = 360,000). AID 624125;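 active means inhibition above its plate's cutoff, the mean inhibition of sample wells plus 3 SD, cut at about 27% in these data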;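 further: 0% = acetylcholine EC80 with DMSO and 100% = DMSO without agonist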
CHRM5 agonist: agonists of human muscarinic M5 receptor (CHRM5); P08912; CHO-K1 hM5 cells, Fluo-8 calcium fluorescence; 0% DMSO wells, 100% maximal acetylcholine response; activation, % at 3 µM; actives 0.19% (n = 360,000); AID 624037;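 active means activation above the run's mean over test compounds plus 3 SD, cut at about 23% in these data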;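 further: signal is peak over basal fluorescence ratio across the kinetic read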
Target sequence (P08912 whole entry, looked up): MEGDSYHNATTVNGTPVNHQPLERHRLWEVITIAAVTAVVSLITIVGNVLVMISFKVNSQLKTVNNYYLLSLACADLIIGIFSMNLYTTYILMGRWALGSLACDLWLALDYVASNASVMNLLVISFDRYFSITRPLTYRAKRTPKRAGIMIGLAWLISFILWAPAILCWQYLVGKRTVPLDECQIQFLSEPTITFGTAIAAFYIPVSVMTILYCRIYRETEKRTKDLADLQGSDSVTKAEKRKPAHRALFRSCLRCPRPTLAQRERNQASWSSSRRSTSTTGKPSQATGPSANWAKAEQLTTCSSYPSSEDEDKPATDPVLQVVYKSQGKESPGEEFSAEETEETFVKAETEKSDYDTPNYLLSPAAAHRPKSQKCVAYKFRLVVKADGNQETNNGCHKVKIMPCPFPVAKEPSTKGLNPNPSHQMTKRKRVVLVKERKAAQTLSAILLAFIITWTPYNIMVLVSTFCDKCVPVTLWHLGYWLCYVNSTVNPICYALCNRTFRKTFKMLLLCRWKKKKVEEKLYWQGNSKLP
M4 ag: CHRM4 agonism in calcium assay; AID 624127; activation, % at 3 µM; CHO-K1 hM4/Gqi5, Fluo-8 calcium fluorescence; vehicle 0%, full acetylcholine response 100%; P08173; actives 0.14% (n = 360,000);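 active means activation above the run mean over all test wells plus 3 SD, cut at about 32% in these data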;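 further: peak over basal fluorescence ratio per well then scaled between controls; 0% = DMSO wells and 100% = acetylcholine at EC100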
M5 PAM: positive allosteric modulators of human muscarinic M5 receptor; CHO-K1 hM5, Fluo-8 calcium, ACh EC20 PAM; 0% = ACh EC20, 100% = ACh EC100; activation, % at 3 µM; actives 0.3% (n = 360,000);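 active means activation above the run cutoff, the mean activation of all test compounds plus 3 SD, cut at about 18% in these data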
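Test system: CHO-K1 hM5 cells / Doses: single-point, 3 µM nominal / Times: Post-acetylcholine fluorescence recording 140 s / Technique: Fluo-8 calcium fluorescence / Measure: Max/basal fluorescence ratio as % of EC20–EC100 ACh window / Benchmarks: low control EC20 acetylcholine (0%), high control EC100 acetylcholine (100%) / Replicates: one well per compound, no replicates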
CHRM5 antagonist: antagonists of human muscarinic M5 receptor (CHRM5). P08912. CHO-hM5 cells, Fluo-8 calcium fluorescence, ACh EC80. inhibition, % at 3 µM. actives 0.59% (n = 360,000). AID 624040;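 active means inhibition above a per-plate cutoff, the mean of that plate's test compounds plus 3 SD, cut at about 27% in these data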;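 further: 0% = acetylcholine EC80 with DMSO and 100% = DMSO without agonist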
M4 PAM: potentiates acetylcholine response at human M4 receptor; P08173; CHO-K1 hM4/Gqi5, Fluo-8 calcium fluorescence, ACh EC20; 0% = ACh EC20, 100% = maximal ACh; activation, % at 3 µM; actives 0.4% (n = 360,000); AID 624126;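 active means activation above its plate's cutoff, the mean activation of sample wells plus 3 SD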
An asterisk follows results filed as active. Rows were chosen to be rich in hits. Some 1.8% of all compounds tested hit in one or more screens of this group.

SMILES | M4 antag | CHRM5 agonist | M4 ag | M5 PAM | CHRM5 antagonist | M4 PAM
COc1ccc(-n2nc3c(N4CCC(C(=O)N5CCC(C)CC5)CC4)nnc(C)c3c2C)cc1 | 20 | -5 | 1 | -15 | 43* | -12
CCN1CCCC(OC(=O)C(c2ccccc2)c2ccccc2)C1 (stereo unspecified) | 32* | -1 | 1 | -18 | 57* | -17
COc1ccc(-n2ccnc2SCC(=O)NCc2ccc(F)cc2)c(OC)c1 | -2 | 2 | 1 | 0 | 15 | 15
COc1ccc(N2CCN(C(=O)COC(=O)c3oc4ccc(OC)cc4c3C)CC2)cc1 | 4 | 5 | 26 | -24 | 17 | -12
O=C(Nc1ccc2nc(-c3ccco3)c(-c3ccco3)nc2c1)N1CCN(c2ccccn2)CC1 | 8 | 2 | 12 | 20* | 25 | -15
COc1ccc(-c2cn3cccnc3n2)cc1F | 8 | 0 | 0 | 18* | -5 | 1
Cc1cc(N/C(=N\S(=O)(=O)c2ccc(F)cc2F)c2ccccc2)no1 | -9 | 1 | 1 | 3 | 2 | 20*
Oc1ccc2sc(-c3ccccc3O)c(-c3ccc(OCCN4CCCCC4)cc3)c2c1 | 43* | 7 | 61* | -8 | 18 | -13
CC(=O)c1cn(CCOc2ccccc2C)c2ccccc12 | 26 | 8 | 14 | -16 | 29* | -12
COc1ccc(/C=C2\SC(=S)NC2=O)cc1OS(=O)(=O)c1ccc(NC(C)=O)cc1 | -7 | 2 | 3 | -8 | 11 | 1
O=C(NCc1ccon1)C1CCC(=O)N(CCc2ccc(Cl)cc2)C1 (stereo unspecified) | -9 | -2 | 1 | 21* | -6 | 16*
Cc1ccc(Nc2ccc(NCc3ccccc3)nn2)cc1C | 3 | -2 | 12 | -10 | -4 | -13
CCN(CC)S(=O)(=O)c1ccc(NC(=O)c2cc(-c3cccs3)nc3ccccc23)cc1 | 0 | -1 | 6 | -10 | 17 | -2
COc1ccccc1CNC(=O)C(C)n1nc(C)n2c(cc3occc32)c1=O (stereo unspecified) | -13 | -4 | 2 | -4 | 11 | 8
COc1ccc(CNC(=O)c2cccc3c(-c4cccnc4)coc23)cc1OC | 14 | 9 | 21 | -18 | 35* | -8
CC1CCN(CCCCOc2cccc(C(C)C)c2)CC1 | 34* | -8 | 5 | -21 | 21 | -19
O=S(=O)(Nc1cccc2ncccc12)c1cccs1 | 37* | 0 | 3 | 1 | 20 | 1
COc1ccccc1C1(O)C(=O)Nc2ccccc21 (stereo unspecified) | -13 | -3 | 2 | 3 | 3 | 15*
Cc1ccc(-c2csc(Nc3ccccn3)n2)cc1 | -14 | 10 | -1 | 14 | -4 | 14*
CN(Cc1ccccc1)C(=O)c1ccc(NC(=O)Cc2ccc([N+](=O)[O-])cc2)cc1 | 1 | 26* | 13 | 14 | 2 | -3
COc1ccc(OC)c(/C=C2\NC(=O)NC2=O)c1 | -8 | 1 | 2 | -1 | 0 | -2
c1ccc(C2[C@H]3CN(CC4CCCCC4)[C@H](c4ccccc4)C34CC2(c2cccnc2)C4)cc1 (stereo partly specified) | 31* | -13 | 2 | -32 | 16 | -13
CN(C)CC/C=C1/c2ccccc2COc2ccc(CC(=O)O)cc21 | 4 | -2 | 0 | -11 | 7 | -3
CC12CCC3C(=CCc4cc(O)ccc43)C1CC(=NO)C2O (stereo unspecified) | -16 | 24* | 5 | -1 | 11 | 3
CN1CCC(Oc2ccccc2Sc2ccccc2)CC1 | 74* | -6 | 10 | -19 | 78* | -43
SMILES | M4 antag | CHRM5 agonist | M4 ag | M5 PAM | CHRM5 antagonist | M4 PAM
C=CC[C@@H](CC(=O)N(CCO)Cc1ccccc1)C(=O)N[C@H](COC(=O)[C@@H](CC=C)Cc1ccc(F)cc1)Cc1ccccc1 | 31* | -2 | 11 | -25 | 18 | -12
COC(=O)CN1CCN(C(=O)c2ccco2)CC1 | 4 | -3 | 3 | 9 | -5 | 3
O=C(COC(=O)/C=C/c1ccccc1[N+](=O)[O-])NC(=O)NC1CCCC1 | -19 | 3 | -1 | 11 | -2 | 16
Cc1cccc(S(=O)Cc2ccc(C(=O)N3CCN(C(=O)c4ccco4)CC3)o2)c1 (stereo unspecified) | -17 | 3 | 4 | 22* | -8 | 1
CC1(C)CC2CC(C)(CN2C(=O)COC(=O)c2ccc(NC(=O)CC#N)cc2)C1 (stereo unspecified) | -6 | 3 | 1 | 12 | 1 | 7
O=C(Nc1ccccc1)C1CCCN(C(=O)c2ccc(F)cc2)C1 (stereo unspecified) | -4 | 1 | 2 | 2 | 1 | 22*
Nc1ncnc2c1ncn2[C@@H]1O[C@H](COP(=O)(O)OP(=O)(O)OP(=O)(O)O)[C@@H](O)[C@H]1O | -12 | 46* | 96* | -6 | -1 | 10
Cc1cccc(C)c1NC(=O)COC(=O)c1c2c(nc3ccccc13)/C(=C\c1ccc3c(c1)OCO3)CCC2 | 37* | 49* | 88* | -21 | 23 | -22
CCCCCCCC[n+]1cccc2c3ccccc3ccc21 | 65* | -14 | 0 | -18 | 36* | -25
COc1cccc(CC(=O)Nc2ccc(F)c(S(=O)(=O)N3CCOCC3)c2)c1 | -12 | 6 | 4 | 7 | -4 | 17
Cc1ccccc1-n1c(Cn2c(=O)sc3ccccc32)nnc1SCC(=O)Nc1nccs1 | -5 | 2 | 2 | 2 | -3 | 4
COC(=O)CSc1nc(-c2ccccc2)nc2ccc(F)cc12 | -2 | 2 | 1 | 3 | 2 | 9
CCOC(=O)c1c(NC(=O)COC)sc(C)c1C | -4 | 2 | -2 | 6 | -1 | 2
Cn1c(N=Nc2ccc(N3CCOCC3)cc2)[n+](C)c2ccccc21 | 2 | 3 | -1 | 2 | -1 | 3
O=C1N=c2ccccc2=C1c1sc(NS(=O)(=O)c2ccccc2)nc1O | 0 | -2 | -1 | 8 | 4 | 28*
O=C(NCC1CCN(Cc2ccccc2F)CC1)C1CCCN(c2ncnc3c2nc2n3CCCCC2)C1 (stereo unspecified) | 52* | -9 | -1 | -4 | -7 | -21
O=C(OCC(=O)N1CCCCCC1)c1ccccc1Br | -3 | 0 | 2 | 0 | 12 | 3
CN(CC1CCCN(CCc2ccccc2F)C1)C(=O)c1cc2ccccc2o1 (stereo unspecified) | 37* | -3 | 1 | -15 | 6 | -12
